Here are results for 34 molecules from ChEMBL document CHEMBL1132448, “Enantiospecific synthesis of 3-fluoromethyl-, 3-hydroxymethyl-, and 3-chloromethyl-1,2,3,4-tetrahydroisoquinolines as selective inhibitors of phenylethanolamine N-methyltransferase versus the alpha(2)-adrenoceptor” (J Med Chem, 1999).

The target in assay [1] is T1, Phenylethanolamine N-methyltransferase (Bos taurus, UniProt P10938).
T1 sequence (P10938 whole entry): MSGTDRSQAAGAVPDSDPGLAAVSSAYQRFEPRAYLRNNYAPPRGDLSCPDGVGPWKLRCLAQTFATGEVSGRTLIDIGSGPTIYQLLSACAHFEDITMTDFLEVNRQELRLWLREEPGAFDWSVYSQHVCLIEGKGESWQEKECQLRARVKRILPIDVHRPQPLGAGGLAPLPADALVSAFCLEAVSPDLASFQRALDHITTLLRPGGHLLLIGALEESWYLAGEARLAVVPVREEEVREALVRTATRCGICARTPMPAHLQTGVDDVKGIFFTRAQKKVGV
Description: In vitro inhibition of PNMT (Phenylethanolamine N-Methyltransferase).

Assay [2] deals with T2, Adrenergic receptor alpha-2 (Rattus norvegicus, UniProt P22086+P19328+P22909).
T2 sequence (P22086 whole entry): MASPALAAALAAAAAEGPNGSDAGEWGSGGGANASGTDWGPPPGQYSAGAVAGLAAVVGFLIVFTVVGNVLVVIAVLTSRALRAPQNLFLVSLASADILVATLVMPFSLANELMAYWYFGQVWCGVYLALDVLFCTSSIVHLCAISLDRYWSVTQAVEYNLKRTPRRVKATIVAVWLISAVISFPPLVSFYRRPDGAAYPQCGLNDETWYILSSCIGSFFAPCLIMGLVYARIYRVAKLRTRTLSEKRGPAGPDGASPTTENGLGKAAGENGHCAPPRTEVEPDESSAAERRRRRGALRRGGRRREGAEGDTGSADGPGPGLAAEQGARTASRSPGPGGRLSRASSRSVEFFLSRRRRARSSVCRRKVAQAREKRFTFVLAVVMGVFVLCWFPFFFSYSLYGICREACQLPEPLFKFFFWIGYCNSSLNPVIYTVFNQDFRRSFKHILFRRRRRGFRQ
T2 sequence (P19328 whole entry): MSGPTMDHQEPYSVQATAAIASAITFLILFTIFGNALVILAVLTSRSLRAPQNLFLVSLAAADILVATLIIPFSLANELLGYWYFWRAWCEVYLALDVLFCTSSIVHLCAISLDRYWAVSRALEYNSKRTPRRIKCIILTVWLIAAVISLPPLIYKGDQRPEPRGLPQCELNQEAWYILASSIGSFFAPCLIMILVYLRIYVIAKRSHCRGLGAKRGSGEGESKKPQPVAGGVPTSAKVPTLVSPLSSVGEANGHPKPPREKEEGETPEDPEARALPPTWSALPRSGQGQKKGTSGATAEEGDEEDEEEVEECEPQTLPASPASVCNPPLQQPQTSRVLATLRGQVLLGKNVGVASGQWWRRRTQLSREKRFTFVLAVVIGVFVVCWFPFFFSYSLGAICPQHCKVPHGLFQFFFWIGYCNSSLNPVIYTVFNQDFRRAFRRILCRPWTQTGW
T2 sequence (P22909 whole entry): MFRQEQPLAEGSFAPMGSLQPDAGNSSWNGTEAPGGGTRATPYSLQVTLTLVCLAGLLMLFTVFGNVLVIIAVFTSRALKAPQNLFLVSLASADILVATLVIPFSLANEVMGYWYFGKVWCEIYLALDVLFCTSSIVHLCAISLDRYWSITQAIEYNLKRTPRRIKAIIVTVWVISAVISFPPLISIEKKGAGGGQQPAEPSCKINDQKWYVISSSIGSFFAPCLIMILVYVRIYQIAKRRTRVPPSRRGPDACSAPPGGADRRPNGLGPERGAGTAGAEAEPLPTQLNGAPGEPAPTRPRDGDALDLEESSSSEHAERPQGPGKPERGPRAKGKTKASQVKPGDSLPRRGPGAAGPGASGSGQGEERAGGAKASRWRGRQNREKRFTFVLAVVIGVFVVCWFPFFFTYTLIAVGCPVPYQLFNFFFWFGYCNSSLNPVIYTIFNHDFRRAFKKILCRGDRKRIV
Description: In vitro inhibition of [3H]clonidine binding at the alpha-2 adrenergic receptor. It counts as protein assay. Put shortly: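 Membranes from male Sprague-Dawley rat cortex, homogenized and washed in 50 mM Tris/HCl pH 7.7. Incubated with [3H]clonidine (final 2.0 nM) and various inhibitor concentrations, 1 mL final volume, 25 °C for 30 min. Terminated by vacuum filtration on GF/B filters and counted. Nonspecific binding defined with 2 µM phentolamine. IC50 by log-probit analysis; Ki = IC50/(1 + [clonidine]/KD).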

Assay [3] in a line: Ratio of binding affinity of PNMT to alpha-2 receptors.

With `ClC[C@H]1Cc2ccccc2CN1`, the Ki in assay [1] is 3500 nM; in assay [2], 2300 nM. Further, in assay [3], the Selectivity came out at 0.66.
Regarding `FC[C@@H]1Cc2ccccc2CN1`, the results for the Ki in assay [1] and in assay [2] were 9900 nM and 37000 nM, respectively. In addition, the Selectivity in assay [3] is 3.7.
In the case of `O=S(=O)(Nc1ccc(Cl)cc1)c1ccc2c(c1)CN[C@@H](CF)C2`, the Ki came to 280 nM in assay [1] and 97000 nM in assay [2]. The Selectivity in assay [3] worked out at 350.
On the same counts, the results for `FC[C@@H]1Cc2ccc(Br)cc2CN1` are 470 nM, 17000 nM and 36.
Taken in the same sequence, the figures for `FC[C@H]1Cc2ccccc2CN1` were 690 nM, 2900 nM and 4.2.
For the molecule `O=S(=O)(Nc1ccc(Cl)cc1)c1ccc2c(c1)CNC(CF)C2` (centres undefined), in assay [3], the Selectivity was found to be 220.
Regarding `C[C@@H]1Cc2ccc([N+](=O)[O-])cc2CN1`, the Ki is 250 nM in assay [1] and 19000 nM in assay [2]. The Selectivity in assay [3] stood at 76.
Take `OC[C@H]1Cc2ccccc2CN1`: the Selectivity in assay [3] is 7.9.
As to `C[C@H]1Cc2ccc([N+](=O)[O-])cc2CN1`, the Ki in assay [1] stood at 1300 nM; in assay [2] it was 53000 nM. For the same molecule, the Selectivity in assay [3] was 41.
In the case of `O=[N+]([O-])c1ccc2c(c1)CN[C@@H](CCl)C2`, the Ki stood at 470 nM in assay [1] and 100000 nM in assay [2]. In addition, the Selectivity in assay [3] turned out to be 210.
Taken in the same sequence, the figures for `N#Cc1ccc2c(c1)CN[C@H](CF)C2` were 3500 nM, 580000 nM and 170.
For the molecule `FCC1Cc2ccccc2CN1` (centres undefined), the Selectivity in assay [3] was 2.5.
Regarding `C[C@@H]1Cc2ccccc2CN1`, the inhibitory constant (Ki) is 1000 nM in assay [1] and 490 nM in assay [2]. Also, the Selectivity in assay [3] came to 0.49.
On to `O=[N+]([O-])c1ccc2c(c1)CNC(CF)C2` (centres undefined), for which the Selectivity in assay [3] amounted to 140.
On to `ClC[C@@H]1Cc2ccccc2CN1`, for which the Ki in assay [1] turned out to be 12000 nM; in assay [2], 6600 nM. The Selectivity in assay [3] worked out at 0.55.
Consider `O=[N+]([O-])c1ccc2c(c1)CN[C@H](CF)C2`, for which the Ki in assay [1] was determined as 880 nM; in assay [2], 140000 nM. Further, the Selectivity in assay [3] worked out at 160.
As for `OC[C@H]1Cc2ccc(Br)cc2CN1`, the Ki is 380 nM in assay [1] and 1200 nM in assay [2]. Further, the Selectivity in assay [3] amounted to 3.2.
On to `c1ccc2c(c1)CCNC2`, for which the Selectivity in assay [3] turned out to be 0.35.
As for `OC[C@@H]1Cc2ccc(Br)cc2CN1`, the Ki in assay [1] turned out to be 480 nM; in assay [2], 970 nM. Further, the Selectivity in assay [3] stood at 2.
Take `FCC1Cc2ccc(Br)cc2CN1` (centres undefined): the Selectivity in assay [3] came to 10.
As to `O=[N+]([O-])c1ccc2c(c1)CN[C@H](CCl)C2`, the Ki in assay [1] was 660 nM; in assay [2], 270000 nM. Further, in assay [3], the Selectivity was determined as 410.
For `C[C@H]1Cc2ccccc2CN1`, the inhibitory constant (Ki) was found to be 38000 nM in assay [1] and 5700 nM in assay [2]. The Selectivity in assay [3] stood at 0.15.
For the molecule `O=[N+]([O-])c1ccc2c(c1)CN[C@@H](CF)C2`, the Ki in assay [1] is 520 nM; in assay [2], 47000 nM. Moreover, the Selectivity in assay [3] turned out to be 90.
In the case of `OC[C@@H]1Cc2ccccc2CN1`, the Selectivity in assay [3] turned out to be 1.1.
`NS(=O)(=O)c1ccc2c(c1)CNC(CF)C2` (centres undefined): the Selectivity in assay [3] came out at 1000.
Consider `N#Cc1ccc2c(c1)CN[C@@H](CF)C2`, for which the Ki in assay [1] came out at 970 nM; in assay [2], 360000 nM. Also, in assay [3], the Selectivity was found to be 370.
On to `FC[C@H]1Cc2ccc(Br)cc2CN1`, for which the results for the Ki in assay [1] and in assay [2] were 510 nM and 3100 nM, respectively. The Selectivity in assay [3] stood at 6.1.
As for `OCC1Cc2ccccc2CN1` (centres undefined), the Selectivity in assay [3] worked out at 6.
Regarding `NS(=O)(=O)c1ccc2c(c1)CNC(CO)C2` (centres undefined), the Selectivity in assay [3] was 4100.
On to `Clc1ccc2c(c1Cl)CNCC2`, for which, in assay [3], the Selectivity came out at 0.095.
With `O=S(=O)(Nc1ccc(Cl)cc1)c1ccc2c(c1)CN[C@H](CF)C2`, the Ki in assay [1] stood at 1900 nM; in assay [2], 101000 nM. For the same molecule, the Selectivity in assay [3] came out at 53.
Regarding `N#Cc1ccc2c(c1)CNC(CF)C2` (centres undefined), in assay [3], the Selectivity was 420.
Turning to `CC1Cc2ccccc2CN1` (centres undefined), the Selectivity in assay [3] is 0.36.
For the molecule `CCC1Cc2ccccc2CN1` (centres undefined), the Selectivity in assay [3] came out at 0.028.

The term Ki denotes a measure of affinity in units of concentration, obtained from inhibition or displacement. The low end stands for a stronger hold on the target, the high end for a looser hold on the target.
